Ki, Inhibition and inhibition data for 25 molecules are collected here from ChEMBL document CHEMBL1129250, “Interaction of 1,4-dihydropyridine and pyridine derivatives with adenosine receptors: selectivity for A3 receptors” (J Med Chem, 1996).

In one data set the target is Adenosine receptor A2a (Rattus norvegicus, UniProt P30543). The experiment in a line: Displacement of [3H]-CGS- 21680 binding to Adenosine A2A receptor in rat striatal membranes. It counts as cell membranes, Membrane. The method, boiled down: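 Adenosine deaminase (3 units/mL) present during preparation, 30 min preincubation at 30 °C and incubation. At least five competitor concentrations over 3 orders of magnitude.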
Sequence of Adenosine receptor A2a (P30543 whole entry): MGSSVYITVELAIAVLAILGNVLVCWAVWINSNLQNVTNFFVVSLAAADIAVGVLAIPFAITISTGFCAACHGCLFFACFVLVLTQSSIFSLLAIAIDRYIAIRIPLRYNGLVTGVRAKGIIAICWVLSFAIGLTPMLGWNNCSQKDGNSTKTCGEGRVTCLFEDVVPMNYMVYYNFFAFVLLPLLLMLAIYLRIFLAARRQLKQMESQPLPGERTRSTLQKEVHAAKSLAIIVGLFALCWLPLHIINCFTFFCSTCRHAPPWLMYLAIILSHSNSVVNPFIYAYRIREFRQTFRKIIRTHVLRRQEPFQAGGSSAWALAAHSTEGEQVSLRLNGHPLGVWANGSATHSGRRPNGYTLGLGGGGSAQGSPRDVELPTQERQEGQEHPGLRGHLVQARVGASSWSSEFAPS
For orientation: In a radioligand displacement assay an active substance lowers the binding of a labelled ligand.

For data set [1], the target named is T1, Voltage-gated L-type calcium channel (Rattus norvegicus, UniProt P22002+Q02485+P27732). The experiment in a line: Inhibition of [3H]isradipine binding to L-type [Ca2+] channel of rat brain membranes. Format: cell membranes, Membrane. The method, boiled down: (§1)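 Rat brain membranes (~100 μg protein) incubated 1 h at 25 °C with 0.1 nM [3H]isradipine and varying competitor in 50 mM Tris, pH 7.4. Nonspecific binding with 10 μM nitrendipine.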

Data set [2] has as its target T2, Equilibrative nucleoside transporter 1 (Rattus norvegicus, UniProt O54698).
T2 sequence (O54698 whole entry): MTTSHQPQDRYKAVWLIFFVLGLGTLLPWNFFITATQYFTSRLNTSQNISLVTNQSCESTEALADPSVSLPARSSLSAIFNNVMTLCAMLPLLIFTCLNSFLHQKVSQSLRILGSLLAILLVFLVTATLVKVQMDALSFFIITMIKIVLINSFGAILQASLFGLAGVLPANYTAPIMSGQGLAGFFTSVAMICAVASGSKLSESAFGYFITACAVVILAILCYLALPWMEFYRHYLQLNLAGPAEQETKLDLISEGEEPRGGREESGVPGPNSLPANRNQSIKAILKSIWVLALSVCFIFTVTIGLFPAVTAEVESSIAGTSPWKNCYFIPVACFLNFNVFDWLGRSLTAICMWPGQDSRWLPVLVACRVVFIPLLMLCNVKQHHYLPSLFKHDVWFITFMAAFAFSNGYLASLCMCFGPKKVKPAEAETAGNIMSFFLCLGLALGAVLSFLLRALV
The experiment in a line: Ability to displace radioligand from Na+ independent Adenosine transporter in rat. The method, boiled down: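 Rat forebrain membranes incubated 30 min at 23 °C with 0.7 nM [3H]NBI and varying competitor concentrations in 50 mM Tris, pH 7.4. Ki or percent of specific binding displaced.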

For data set [3], the target named is T3, Adenosine receptor A3 (Rattus norvegicus) (UniProt P28647).
T3 sequence (whole entry): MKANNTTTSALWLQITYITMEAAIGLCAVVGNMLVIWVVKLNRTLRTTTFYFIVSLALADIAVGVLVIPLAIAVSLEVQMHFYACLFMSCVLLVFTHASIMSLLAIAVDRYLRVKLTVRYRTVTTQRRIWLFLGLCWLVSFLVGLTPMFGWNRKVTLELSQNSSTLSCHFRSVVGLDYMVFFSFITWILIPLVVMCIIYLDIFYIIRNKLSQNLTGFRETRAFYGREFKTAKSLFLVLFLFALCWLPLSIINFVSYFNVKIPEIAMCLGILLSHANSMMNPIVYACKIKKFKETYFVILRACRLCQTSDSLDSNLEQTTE
The experiment in a line: Inhibition of adenylyl cyclase by A3 agonist IB-MECA(10e-6M) in CHO cell membranes expressing rat Adenosine A3 receptor. Format: functional, cell-based. The method, boiled down:
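Membranes from CHO cells stably expressing rat A3 receptor. Stimulated with 1 μM forskolin and [α-32P]ATP. Test compounds at 10 μM against the stated IB-MECA concentration. Stop buffer contained [3H]cyclic AMP. Reported as percent inhibition; significance by t-test.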

Data set [4] addresses T4, Adenosine receptor A3 (Rattus norvegicus, UniProt P28647).
T4 sequence (P28647 whole entry): T3 sequence (whole entry)
The experiment in a line: Binding affinity against rat Adenosine A3 receptor from CHO cells. Format: cell-based. The method, boiled down: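 CHO cell membranes stably expressing cloned rat A3 receptor. Nonspecific binding defined with 100 μM R-PIA. Filtration assay. IC50 converted to Ki by Cheng–Prusoff.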

Data set [5] addresses T5, Adenosine receptor A1 (Rattus norvegicus) (UniProt P25099).
T5 sequence (whole entry): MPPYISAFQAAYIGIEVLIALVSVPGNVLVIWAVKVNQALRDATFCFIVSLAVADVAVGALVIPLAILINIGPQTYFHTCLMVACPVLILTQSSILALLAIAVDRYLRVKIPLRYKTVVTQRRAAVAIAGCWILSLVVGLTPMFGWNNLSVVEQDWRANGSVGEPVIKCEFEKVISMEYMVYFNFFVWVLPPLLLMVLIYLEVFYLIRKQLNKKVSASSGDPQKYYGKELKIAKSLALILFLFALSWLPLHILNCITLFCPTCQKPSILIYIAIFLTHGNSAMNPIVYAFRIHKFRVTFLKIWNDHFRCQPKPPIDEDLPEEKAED
The experiment in a line: (§2) Displacement of [3H](R)-PIA binding to Adenosine A1 receptor in rat brain membranes. Format: cell membranes. The note with it: concentration not given here. The method, boiled down: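 Rat cerebral cortex membranes with [3H]-(R)-PIA. Adenosine deaminase (3 units/mL) present during membrane preparation, during a 30 min preincubation at 30 °C and during incubation. Competitor at ≥5 concentrations spanning 3 log units, DMSO ≤2%.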

Data set [6] deals with T1, Voltage-gated L-type calcium channel. The experiment in a line: Inhibition of [3H]-isradipine binding to L-type [Ca2+] channel of rat brain membranes. Format: cell membranes, Membrane. The method, boiled down: as §1
The target in the next data set is T6, Adenosine receptor A1 (Rattus norvegicus, UniProt P25099).
T6 sequence (P25099 whole entry): T5 sequence (whole entry)
The data set is described as §2. It counts as cell membranes.

The target in data set [7] is T7, Adenosine receptor A3 (Homo sapiens, UniProt P0DMS8).
T7 sequence (P0DMS8 whole entry): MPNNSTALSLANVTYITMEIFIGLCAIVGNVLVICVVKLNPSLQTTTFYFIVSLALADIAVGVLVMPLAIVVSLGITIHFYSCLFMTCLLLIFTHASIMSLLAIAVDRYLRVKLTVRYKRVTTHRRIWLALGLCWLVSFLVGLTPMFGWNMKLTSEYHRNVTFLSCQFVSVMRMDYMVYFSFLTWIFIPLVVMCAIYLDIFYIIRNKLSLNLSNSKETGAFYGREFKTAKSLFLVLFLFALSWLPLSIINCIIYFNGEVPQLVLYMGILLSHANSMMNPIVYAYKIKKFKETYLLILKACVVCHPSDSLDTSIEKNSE
The experiment in a line: Displacement of [125]AB-MECA binding to human Adenosine A3 receptor expressed in HEK cells. Format: cell-based, HEK293.

Data set [8] addresses Adenosine receptor A2a (Rattus norvegicus) (UniProt P30543). The experiment in a line: Displacement of [3H]-CGS- 21680 from Adenosine A2A receptor in rat striatal membranes. The settings on record: Membrane, concentration not given here. It counts as cell membranes. The method, boiled down:
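Rat striatal membranes with [3H]CGS 21680. Adenosine deaminase (3 units/mL) present during preparation, 30 min preincubation at 30 °C and incubation. At least five competitor concentrations over 3 orders of magnitude.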

Sequence of Adenosine receptor A2a (Rattus norvegicus) (P30543 whole entry): as the sequence (P30543 whole entry) above

Turning to `CCO/C(O)=C1\C(C)=NC(C)=C(C(=O)OC)C1C` (stereo in doubt; 1), the Ki at Adenosine receptor A2a (read-out: Ki) was found to be 46.1 µM.

For `CCO/C(O)=C1/C(C)=NC(C)=C(C(=O)OCCSc2ccccc2)C1C` (centres undefined), on Adenosine receptor A2a (read-out: Ki), the Ki was determined as 7.1 µM.

Take `CCOC(=O)C1=C(c2ccccc2)N=C(C)/C(=C(\O)OCC)C1C` (stereo in doubt; 27): the Ki on Adenosine receptor A2a (read-out: Ki) stood at 35.9 µM. For the same molecule, the Inhibition in data set [1] is 17%. As to `COC(=O)C1=C(C)NC(C)=C(C(=O)OCCN(C)Cc2ccccc2)C1c1cccc([N+](=O)[O-])c1` (centres undefined) [NICARDIPINE], the Ki in data set [2] came out at 5.36 µM; on Adenosine receptor A3 [4], 11 µM. The inhibition in data set [3] was 27.2%.

For the molecule `CCO/C(O)=C1\C(C)=NC(C)=C(C(=O)OC)C1c1ccc([N+](=O)[O-])cc1` (centres undefined), the inhibition in data set [5] is 37%. Also, the Ki at Adenosine receptor A2a (read-out: Ki) was determined as 35.6 µM.

Take `CCO/C(O)=C1\C(C)=NC(C)=C(C(=O)OC)C1CCc1ccccc1` (centres undefined): on Adenosine receptor A2a (read-out: Ki), the Ki was found to be 6.71 µM.

In the case of `CCOC(=O)C1=C(C)NC(C)=C(C(=O)OC)C1/C=C/c1ccccc1` (centres undefined), the Ki in [6] came to 0.694 µM; at Adenosine receptor A2a (read-out: Ki), 49.3 µM; at Adenosine receptor A3 [4], 12.1 µM; on Adenosine receptor A1, 16.1 µM; on Adenosine receptor A3 [7], 0.67 µM. With `CCOC(=O)C1=C(C)NC(C)=C(C(=O)OC)C1c1ccccc1` (centres undefined), on Adenosine receptor A2a (read-out: Ki), the Ki was found to be 2.74 µM. On the same count and under the same terms, as for `CCCCC1=C(C(=O)OCC)C(C)/C(=C(/O)OCC)C(C)=N1` (centres undefined), the figure is 38 µM; as for `CCO/C(O)=C1\C(C)=NC(C)=C(C(=O)OC)C1c1ccccc1C(F)(F)F` (centres undefined), 20.7 µM. For `CCOC(=O)C1=C(C)NC(C)=C(C(=O)OC)C1c1cccc([N+](=O)[O-])c1` (centres undefined) [NITRENDIPINE], the inhibitory constant (Ki) on Adenosine receptor A2a (read-out: Ki) was 23 µM; at Adenosine receptor A1, 8.96 µM; on Adenosine receptor A3 [7], 8.3 µM. As for `CO/C(O)=C1/C(C)=NC(C)=C(C(=O)OCc2ccccc2)C1C` (centres undefined), the Ki on Adenosine receptor A2a (read-out: Ki) was 9.72 µM. `COCCO/C(O)=C1\C(C)=NC(C)=C(C(=O)OC)C1C` (centres undefined) gave an inhibition in [8] of 37%.

Turning to `CCO/C(O)=C1\C(C)=NC(C)=C(C(=O)OC)C1CC(C)CCC=C(C)C` (centres undefined), the Ki at Adenosine receptor A2a (read-out: Ki) is 23.1 µM. The same measure, in the same setting: under `CCO/C(O)=C1\C(C)=NC(C)=C(C(=O)OC)C1CC` (centres undefined) stands 9.56 µM; under `CCO/C(O)=C1\C(C)=NC(C)=C(C(=O)OC)C1c1ccc(OC)cc1` (centres undefined), 12.7 µM; under `CCCC1C(C(=O)OCC)=C(C)N=C(C)/C1=C(\O)OC` (centres undefined), 11.5 µM. With `CCOC(=O)C1=C(c2ccccc2)N=C(C)/C(=C(\O)OCC)C1C` (stereo in doubt; 30), on Adenosine receptor A2a (read-out: Ki), the Ki turned out to be 28.4 µM. For the same molecule, the Inhibition in data set [1] is reported as less than 10%. With `CCOC(=O)C1=C(C)NC(C)=C(C(=O)OC)C1C#Cc1ccccc1` (centres undefined), the Inhibition in [1] is 23%. In the case of `CCO/C(O)=C1\C(C)=NC(C)=C(C(=O)OC)C1C` (stereo in doubt; 29), on Adenosine receptor A2a (read-out: Ki), the inhibitory constant (Ki) was 8.96 µM. As for `CCO/C(O)=C1\C(C)=NC(C)=C(C(=O)OC)C1c1ccc2c(c1)OCO2` (centres undefined), the Ki at Adenosine receptor A2a (read-out: Ki) was determined as 5.27 µM; at Adenosine receptor A1, 3.66 µM; at Adenosine receptor A3 [7], 4.58 µM.

For `CCO/C(O)=C1\C(C)=NC(C)=C(C(=O)OC)C1c1ccc(O)c(OC)c1` (centres undefined), the Ki on Adenosine receptor A2a (read-out: Ki) was 56.8 µM.

`COc1ccc(C2C=CNC=C2)cc1`: the Ki at Adenosine receptor A2a (read-out: Ki) amounted to 71 µM. In the case of `CCOC(=O)C1=C(c2ccccc2)N=C(C)/C(=C(/O)OCC)C1/C=C/c1ccccc1` (centres undefined), the Ki on Adenosine receptor A2a (read-out: Ki) amounted to 4.77 µM. Besides, in data set [1], the Inhibition was less than 10%. As to `COC(=O)C1=C(C)NC(C)=C(C(=O)OCCCN2CCC(c3ccccc3)(c3ccccc3)CC2)[C@@H]1c1cccc([N+](=O)[O-])c1` [DEXNIGULDIPINE], at Adenosine receptor A2a, the Ki entry is “Not Active”.

One may read the Ki as the dissociation constant of the complex between target and ligand, obtained from inhibition or displacement. Usually Inhibition stands for the share of the control response that was lost under treatment. Broadly, the inhibition is the drop in the measured response relative to a control, in per cent. High values mean a response far below the control, low ones a response near the control.
